Experimental data from ChEMBL document CHEMBL4431385, “Substituted tetracyclic indole core derivatives of HCV NS5A inhibitor MK-8742” (Bioorg Med Chem Lett, 2016).
Substitutions are numbered along the chain they refer to.

Columns and labels:
[1] = AUC in Sprague-Dawley rat at 5 mg/kg, po; assay type: ADME, organism-based; details: in vivo
Procedure, shortened: (§1)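 Male Sprague–Dawley rats got IV dosing at 2 mg/kg in 60% PEG200 and PO dosing at 5 mpk in either 0.5% MC or 10% TWEEN, depending on compound. The readouts are PO AUC (µM h), PO Cmax (µM), T1/2 (h), Cl (ml/min/kg) and F (%).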

[2] = Half life in Sprague-Dawley rat at 5 mg/kg, po or 2 mg/kg, iv; assay type: ADME, organism-based; details: in vivo; procedure, shortened: as §1
[3] = tested on: T1, Nonstructural protein 5A (Hepatitis C virus), Q5L478 [Y93H]; assay: Inhibition of HCV GT1a NS5A Y93H mutant assessed as suppression of replicon RNA level by real-time PCR analysis; details: Hepatitis C virus subtype 1a
T1 sequence (whole entry): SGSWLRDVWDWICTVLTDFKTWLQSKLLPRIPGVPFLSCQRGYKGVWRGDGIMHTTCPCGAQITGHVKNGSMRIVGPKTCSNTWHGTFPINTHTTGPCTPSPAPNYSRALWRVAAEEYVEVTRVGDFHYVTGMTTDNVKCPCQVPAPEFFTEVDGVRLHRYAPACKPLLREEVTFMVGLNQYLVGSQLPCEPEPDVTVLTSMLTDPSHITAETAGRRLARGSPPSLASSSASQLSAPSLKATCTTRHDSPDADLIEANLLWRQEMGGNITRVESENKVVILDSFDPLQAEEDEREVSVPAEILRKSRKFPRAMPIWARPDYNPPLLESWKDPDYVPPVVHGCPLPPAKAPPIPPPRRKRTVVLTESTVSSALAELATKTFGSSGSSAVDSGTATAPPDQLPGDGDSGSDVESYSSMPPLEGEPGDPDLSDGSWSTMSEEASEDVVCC

[4] = Cmax in Sprague-Dawley rat at 5 mg/kg, po; assay type: ADME, organism-based; design: dose 5 mg/kg, route oral; details: in vivo; procedure, shortened: as §1
[5] = molecular target: T2, Nonstructural protein 5A (Hepatitis C virus) (UniProt Q5L478); assay: Inhibition of HCV GT1a NS5A assessed as suppression of replicon RNA level by real-time PCR analysis; details: Hepatitis C virus subtype 1a
T2 sequence (whole entry): T1 sequence (whole entry) with H93Y

[6] = tested on: Nonstructural protein 5A (Hepatitis C virus), Q5L478 [UNDEFINED MUTATION]; assay: Inhibition of HCV GT1a NS5A L31V mutant assessed as suppression of replicon RNA level by real-time PCR analysis; details: Hepatitis C virus subtype 1a
[7] = molecular target: T2, Nonstructural protein 5A (Hepatitis C virus); assay: Inhibition of HCV GT2b NS5A assessed as suppression of replicon RNA level by real-time PCR analysis; details: Hepatitis C virus subtype 2b
Procedure, shortened: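 GT2b replicon, which carries the naturally occurring NS5A 31M resistance-associated variant; potency given as EC90 in nM.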

[8] = molecular target: T2, Nonstructural protein 5A (Hepatitis C virus); assay: Inhibition of HCV GT3a NS5A assessed as suppression of replicon RNA level by real-time PCR analysis; details: Hepatitis C virus subtype 3a
[9] = Cmax in Sprague-Dawley rat at 10 mg/kg, po; assay type: ADME, organism-based; design: dose 10 mg/kg, route oral; details: in vivo
Procedure, shortened: (§2)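 Male Sprague–Dawley rats got an IV dose of 2 mg/kg in 60% PEG200 and a PO dose of 10 mpk in 10% TWEEN. Reported values are PO AUC (µM h), PO Cmax (µM), T1/2 (h), clearance (ml/min/kg) and oral bioavailability F (%).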

[10] = Half life in Sprague-Dawley rat at 10 mg/kg, po or 2 mg/kg, iv; assay type: ADME, organism-based; details: in vivo; procedure, shortened: as §2
[11] = AUC in Sprague-Dawley rat at 10 mg/kg, po; assay type: ADME, organism-based; details: in vivo; procedure, shortened: as §2
[12] = Clearance in Sprague-Dawley rat at 10 mg/kg, po or 2 mg/kg, iv; assay type: ADME, organism-based; details: in vivo; procedure, shortened: as §2
[13] = Oral bioavailability in Sprague-Dawley rat at 10 mg/kg; assay type: ADME, organism-based; details: in vivo; procedure, shortened: as §2
[14] = tested on: Hepatitis C virus subtype 1a; assay: Selectivity ratio of EC90 for HCV GT1a NS5A L31V mutant to EC90 for HCV GT1a NS5A
[15] = tested on: Hepatitis C virus subtype 1a; assay: Selectivity ratio of EC90 for HCV GT1a NS5A Y93H mutant to EC90 for HCV GT1a NS5A
[16] = Selectivity ratio of EC90 for HCV GT2b NS5A to EC90 for HCV GT1a NS5A
[17] = Oral bioavailability in Sprague-Dawley rat at 5 mg/kg; assay type: ADME, organism-based; details: in vivo; procedure, shortened: as §1
[18] = molecular target: T2, Nonstructural protein 5A (Hepatitis C virus); assay: Inhibition of HCV GT2a NS5A assessed as suppression of replicon RNA level by real-time PCR analysis; details: Hepatitis C virus subtype 2a
[19] = molecular target: T2, Nonstructural protein 5A (Hepatitis C virus); assay: Inhibition of HCV GT4a NS5A assessed as suppression of replicon RNA level by real-time PCR analysis; details: Hepatitis C virus subtype 4a
[20] = Clearance in Sprague-Dawley rat at 5 mg/kg, po or 2 mg/kg, iv; assay type: ADME, organism-based; details: in vivo; procedure, shortened: as §1
[21] = molecular target: T2, Nonstructural protein 5A (Hepatitis C virus); assay: Inhibition of HCV GT1b NS5A assessed as suppression of replicon RNA level by real-time PCR analysis; details: Hepatitis C virus subtype 1b

With `COC(=O)N[C@H](C(=O)N1CCC[C@H]1c1ncc(-c2ccc3c(c2)OC(c2cccc(OC)c2)n2c-3cc3cc(-c4cnc([C@@H]5CCCN5C(=O)[C@@H](NC(=O)OC)C(C)C)[nH]4)ccc32)[nH]1)C(C)C` (stereo partly drawn) the AUC [1] was 0.51 µM·h, the half-life [2] was 4.3 h and the EC90 [3] was 8 nM. The Cmax [4] was 100 nM, the EC90 [5] was 0.005 nM and the EC90 [6] was 0.2 nM. For the same molecule, the EC90 [7] was 2 nM and the EC90 [8] was 0.1 nM.
`COC(=O)N[C@H](C(=O)N1CCC[C@H]1c1ncc(-c2cc(F)c3c(c2)OC(c2cccc(OC)c2)n2c-3cc3cc(-c4cnc([C@@H]5CCCN5C(=O)[C@@H](NC(=O)OC)C(C)C)[nH]4)ccc32)[nH]1)C(C)C` (stereo partly drawn) showed an EC90 [3] of 6 nM, a Cmax [9] of 240 nM and an EC90 [5] of 0.01 nM. It also gave a half-life [10] of 5.9 h, an EC90 [6] of 0.2 nM and an EC90 [7] of 6 nM. It also gave an EC90 [8] of 0.07 nM, an AUC [11] of 2.1 µM·h and a clearance [12] of 10 mL/min/kg. The bioavailability [13] was 12%.
`COC(=O)N[C@H](C(=O)N1CCC[C@H]1c1ncc(-c2cc(F)c3c(c2)OC(c2cc(Cl)cc(OC)c2)n2c-3cc3cc(-c4cnc([C@@H]5CCCN5C(=O)[C@@H](NC(=O)OC)C(C)C)[nH]4)ccc32)[nH]1)C(C)C` (stereo partly drawn) showed a Selectivity ratio [14] of 10, an EC90 [3] of 3 nM and a Cmax [9] of 100 nM. The EC90 [5] was 0.01 nM, the Selectivity ratio [15] was 300 and the half-life [10] was 5.2 h. For the same molecule, the EC90 [6] was 0.1 nM, the EC90 [7] was 0.7 nM and the EC90 [8] was 0.1 nM. It also gave a Selectivity ratio [16] of 70, an AUC [11] of 0.75 µM·h and a clearance [12] of 8 mL/min/kg. It also gave a bioavailability [13] of 3%.
`COC(=O)N[C@H](C(=O)N1CCC[C@H]1c1ncc(-c2cc(F)c3c(c2)O[C@@H](c2ccccc2)n2c-3cc3cc(-c4cnc([C@@H]5CCCN5C(=O)[C@@H](NC(=O)OC)C(C)C)[nH]4)ccc32)[nH]1)C(C)C` showed an AUC ([1]; Sprague-Dawley, read-out: AUC) of 2.8 µM·h, a bioavailability [17] of 33% and an EC90 [18] of 0.15 nM. For the same molecule, the half-life [2] was 3.6 h, the EC90 [19] was 0.04 nM and the EC90 [3] was 34 nM. For the same molecule, the Cmax [4] was 330 nM, the EC90 [5] was 0.005 nM and the clearance [20] was 11 mL/min/kg. It also gave an EC90 [6] of 0.4 nM, an EC90 [7] of 18 nM and an EC90 [8] of 0.4 nM. For the same molecule, the EC90 [21] was 0.003 nM.
`COC(=O)N[C@H](C(=O)N1C[C@H](F)C[C@H]1c1ncc(-c2cc(F)c3c(c2)OC(c2ccccc2)n2c-3cc3cc(-c4cnc([C@@H]5C[C@@H](F)CN5C(=O)[C@@H](NC(=O)OC)C(C)C)[nH]4)ccc32)[nH]1)C(C)C` (mixture of isomers) showed an EC90 [18] of 0.2 nM, an EC90 [19] of 0.1 nM and an EC90 [3] of 0.08 nM. For the same molecule, the EC90 [5] was 0.005 nM, the Selectivity ratio [15] was 16 and the EC90 [6] was 9 nM. For the same molecule, the EC90 [7] was 72 nM, the EC90 [8] was 0.8 nM and the EC90 [21] was 0.003 nM.
